# Test results reported in PubChem BioAssay.
# The source made the active and inactive calls.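 How the source made its calls, unless noted: active means viability at or below 30% in both replicate assays; inconclusive means viability at or below 30% in just one of the two assays; inactive means the rest.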
# Assay: reduced viability of SK-BR-3 breast cancer cells – cell-based, 24 h, human, pilot screen (AID 572;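 active means viability at or below 10% of carrier control in both of two separate runs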;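 further: compound exposure lasted between 18 and 24 h rather than exactly 24 h; 100% = carrier-treated control wells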)
# Conditions: SK-BR-3 viability, CellTiter-Glo luminescence, at 10 µM, stronger effect = lower value
row,SMILES,viability
1,Cc1c(CNCc2cccs2)c(C(=O)O)c(C)n1Cc1ccccc1,91% (inactive)
2,Cc1ccc(OCC(O)Cn2c(NCCc3ccccc3)nc3c2c(=O)[nH]c(=O)n3C)cc1 (stereo not given),60% (inactive)
3,COC(=O)CN(Cc1ccco1)S(=O)(=O)c1ccccc1,98% (inactive)
4,CCc1[nH]nc2c1C1(CCN(C(=O)OCc3ccccc3)CC1)C(C#N)=C(N)O2,112% (inactive)
5,Cc1cc(C(=O)Nc2c(C)n(C)n(-c3ccccc3)c2=O)c(C)o1,71% (inactive)
6,O=C(NCc1cccs1)c1cc2c(s1)CS(=O)(=O)C2,116% (inactive)
7,Cc1cc(C)nc(-n2nc(C)cc2NC(=O)c2ccc(Br)o2)n1,108% (inactive)
8,CCOc1ncccc1C(=O)Nc1ccc(Cl)cc1,92% (inactive)
9,COc1cccc(NC(=O)C2C3C=CC4(O3)C2C(=O)N(C(C)C)C4C(=O)NC2CCCCC2C)c1 (stereo not given),111% (inactive)
10,CCOC(=O)Cc1csc(NC(=O)CSc2nnc(C3CC3)n2C)n1,95% (inactive)
11,COc1ccccc1OCCOCCn1cnc2ccccc2c1=O,87% (inactive)
12,O=C(CN1C(=O)CC(c2ccco2)Sc2ccccc21)Nc1ccc2c(c1)OCCO2 (stereo not given),130% (inactive)
13,CCN1CCc2c(C#N)c(N3CCCCC3)nc(NCc3ccccc3)c2C1,103% (inactive)
14,Cn1c(=O)c2c(nc(SCC(=O)N3CCCc4ccccc43)n2C)n(C)c1=O,94% (inactive)
15,Cc1cccc(CC2CC(=O)N(c3ccccc3)C2=O)c1 (stereo not given),117% (inactive)
16,CCN(CC)S(=O)(=O)c1cccc(-c2nnc(SCCOc3ccccc3C)o2)c1,75% (inactive)
17,COC(=O)c1cccc(NC(=O)CN2CCN(Cc3ccccc3)CC2)c1,56% (inactive)
18,CN(C)CCC(c1ccc(Br)cc1)c1ccccn1 (stereo not given),110% (inactive)
19,CCCn1c(SCC(=O)NC(=O)NCc2ccco2)n[nH]c1=O,101% (inactive)
20,Cc1ccc(C2=N/C(=C/N3CCOCC3)C(=O)O2)cc1,84% (inactive)

row,SMILES,viability
1,O=C(NCc1ccco1)c1ccc2c(=O)n(CC3CCCO3)c(=S)[nH]c2c1 (stereo not given),94% (inactive)
2,Cc1cc(-c2ccccc2)nnc1NCCN1CCOCC1,98% (inactive)
3,CN(C)CCOC(=O)C(c1ccccc1)C1(O)CCCC1 (stereo not given),127% (inactive)
4,CCOC(=O)N1CCC(NC(=O)Cn2ncc3c4ccccc4n(C)c3c2=O)CC1,114% (inactive)
5,COc1cccc(NC(=O)N(Cc2ccco2)C(C)c2cccs2)c1 (stereo not given),92% (inactive)
6,C=CCN=C1SCC(=O)N1S(=O)(=O)c1ccc(C)cc1,88% (inactive)
7,Cc1ccc(S(=O)(=O)N2CCN(c3nc(C(C)C)c4c(c3C#N)CC(C)(C)OC4)CC2)cc1,65% (inactive)
8,O=C(O)Cc1ccc(-c2ccccc2)cc1,112% (inactive)
9,Cc1ccc2nc(NC(=O)C3CCCN(S(=O)(=O)c4cccc5nonc45)C3)sc2c1 (stereo not given),97.5% (inactive)
10,O=C(NCCCN1CCCC1=O)C1CCN(S(=O)(=O)N2CCOCC2)CC1,90% (inactive)
11,CC1CCCC(C)N1CCNC(=O)C1CCN(S(=O)(=O)N2CCCCC2)CC1 (stereo not given),93% (inactive)
12,O=C(CSc1nnc(-c2ccccn2)n1Cc1ccccc1)N1CCCC1,109% (inactive)
13,C[C@H](CS)C(=O)N1CCC[C@H]1C(=O)O,93% (inactive)
14,c1ccc(-c2ccc(-c3ccccn3)nn2)nc1,112% (inactive)
15,CS(=O)(=O)N(CC(=O)NCc1ccncc1)Cc1ccc(Cl)cc1,104% (inactive)
16,O=C(CCn1c(=O)oc2ccccc21)N1CCN(c2ccccc2Cl)CC1,72% (inactive)
17,CC(C)Oc1cc2oc(=O)c3c(c2cc1Cl)CCC3,66% (inactive)
18,CC(=O)C1=C(NC(=O)c2ccccc2F)C[C@@H]2[C@H]1C2(C)C,90% (inactive)
19,CCOC(=O)Cn1nnnc1CN(Cc1ccc(OC)cc1)Cc1cc2cc(C)ccc2[nH]c1=O,101% (inactive)
20,Cc1ccc(CN2C(=O)CCC2C(=O)NCCCN2CCCC(C)C2)cc1 (stereo not given),82% (inactive)

# Assay: HUVEC growth inhibition – cell-based, human, primary screen (AID 575);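 further: 100% = median of untreated cell wells with 0.1% DMSO on each plate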
# Conditions: HUVEC proliferation, CellTiter-Glo luminescence, 72 h; at 10 µM; stronger effect = lower value
# Procedure, shortened: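 System – primary HUVEC, no more than 12 passages · Medium – Low-serum (2% FBS) EBM, supplemented · Times – 72 h exposure, 37 °C, 5% CO2, 30 min RT equilibration · Measured by – luminescent ATP assay · Read-out – % viability relative to median vehicle-well signal on each plate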
row,SMILES,viability
1,Cc1c(CNCc2cccs2)c(C(=O)O)c(C)n1Cc1ccccc1,109% (inactive)
2,Cc1ccc(OCC(O)Cn2c(NCCc3ccccc3)nc3c2c(=O)[nH]c(=O)n3C)cc1 (stereo not given),88.8% (inactive)
3,COC(=O)CN(Cc1ccco1)S(=O)(=O)c1ccccc1,102% (inactive)
4,CCc1[nH]nc2c1C1(CCN(C(=O)OCc3ccccc3)CC1)C(C#N)=C(N)O2,85.6% (inactive)
5,Cc1cc(C(=O)Nc2c(C)n(C)n(-c3ccccc3)c2=O)c(C)o1,105% (inactive)
6,O=C(NCc1cccs1)c1cc2c(s1)CS(=O)(=O)C2,101% (inactive)
7,Cc1cc(C)nc(-n2nc(C)cc2NC(=O)c2ccc(Br)o2)n1,87.4% (inactive)
8,CCOc1ncccc1C(=O)Nc1ccc(Cl)cc1,91.4% (inactive)
9,COc1cccc(NC(=O)C2C3C=CC4(O3)C2C(=O)N(C(C)C)C4C(=O)NC2CCCCC2C)c1 (stereo not given),105% (inactive)
10,CCOC(=O)Cc1csc(NC(=O)CSc2nnc(C3CC3)n2C)n1,107% (inactive)
11,COc1ccccc1OCCOCCn1cnc2ccccc2c1=O,93.8% (inactive)
12,O=C(CN1C(=O)CC(c2ccco2)Sc2ccccc21)Nc1ccc2c(c1)OCCO2 (stereo not given),99% (inactive)
13,CCN1CCc2c(C#N)c(N3CCCCC3)nc(NCc3ccccc3)c2C1,2.17% (active)
14,Cn1c(=O)c2c(nc(SCC(=O)N3CCCc4ccccc43)n2C)n(C)c1=O,107% (inactive)
15,Cc1cccc(CC2CC(=O)N(c3ccccc3)C2=O)c1 (stereo not given),101% (inactive)
16,CCN(CC)S(=O)(=O)c1cccc(-c2nnc(SCCOc3ccccc3C)o2)c1,89% (inactive)
17,COC(=O)c1cccc(NC(=O)CN2CCN(Cc3ccccc3)CC2)c1,105% (inactive)
18,CN(C)CCC(c1ccc(Br)cc1)c1ccccn1 (stereo not given),80.3% (inactive)
19,CCCn1c(SCC(=O)NC(=O)NCc2ccco2)n[nH]c1=O,90.4% (inactive)
20,Cc1ccc(C2=N/C(=C/N3CCOCC3)C(=O)O2)cc1,82.5% (inactive)

row,SMILES,viability
1,O=C(NCc1ccco1)c1ccc2c(=O)n(CC3CCCO3)c(=S)[nH]c2c1 (stereo not given),76% (inactive)
2,Cc1cc(-c2ccccc2)nnc1NCCN1CCOCC1,85.7% (inactive)
3,CN(C)CCOC(=O)C(c1ccccc1)C1(O)CCCC1 (stereo not given),92.9% (inactive)
4,CCOC(=O)N1CCC(NC(=O)Cn2ncc3c4ccccc4n(C)c3c2=O)CC1,116% (inactive)
5,COc1cccc(NC(=O)N(Cc2ccco2)C(C)c2cccs2)c1 (stereo not given),88.9% (inactive)
6,C=CCN=C1SCC(=O)N1S(=O)(=O)c1ccc(C)cc1,89.1% (inactive)
7,Cc1ccc(S(=O)(=O)N2CCN(c3nc(C(C)C)c4c(c3C#N)CC(C)(C)OC4)CC2)cc1,111% (inactive)
8,O=C(O)Cc1ccc(-c2ccccc2)cc1,84.3% (inactive)
9,Cc1ccc2nc(NC(=O)C3CCCN(S(=O)(=O)c4cccc5nonc45)C3)sc2c1 (stereo not given),71.6% (inactive)
10,O=C(NCCCN1CCCC1=O)C1CCN(S(=O)(=O)N2CCOCC2)CC1,118% (inactive)
11,CC1CCCC(C)N1CCNC(=O)C1CCN(S(=O)(=O)N2CCCCC2)CC1 (stereo not given),110% (inactive)
12,O=C(CSc1nnc(-c2ccccn2)n1Cc1ccccc1)N1CCCC1,104% (inactive)
13,C[C@H](CS)C(=O)N1CCC[C@H]1C(=O)O,92.7% (inactive)
14,c1ccc(-c2ccc(-c3ccccn3)nn2)nc1,55.3% (inactive)
15,CS(=O)(=O)N(CC(=O)NCc1ccncc1)Cc1ccc(Cl)cc1,101% (inactive)
16,O=C(CCn1c(=O)oc2ccccc21)N1CCN(c2ccccc2Cl)CC1,54.2% (inactive)
17,CC(C)Oc1cc2oc(=O)c3c(c2cc1Cl)CCC3,99% (inactive)
18,CC(=O)C1=C(NC(=O)c2ccccc2F)C[C@@H]2[C@H]1C2(C)C,99.2% (inactive)
19,CCOC(=O)Cn1nnnc1CN(Cc1ccc(OC)cc1)Cc1cc2cc(C)ccc2[nH]c1=O,101% (inactive)
20,Cc1ccc(CN2C(=O)CCC2C(=O)NCCCN2CCCC(C)C2)cc1 (stereo not given),113% (inactive)
